For test [1], the target named is T1, Adenosine receptor A2a (Homo sapiens, UniProt P29274). Kind of test: Displacement of [3H]ZM241385 from human adenosine A2a receptor expressed in CHO cells by scintillation counting. The class given is cell-based. In short, it runs like this: (§1)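 Membranes of CHO cells expressing hA2A (50 µg protein) incubated with 1 nM [³H]ZM241385 in 50 mM Tris-HCl, 10 mM MgCl₂, pH 7.4, 60 min at 4 °C. Six to eight antagonist concentrations, or 1 µM for percent inhibition. Filtration and counting. Ki by Cheng–Prusoff from IC50, mean ± SEM of four duplicate experiments.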
(Loss of bound radioactivity is the signal in a displacement assay; it reports binding, not function.)

For a further test, the target named is T2, Adenosine receptor A2b (Homo sapiens, UniProt P29275).
T2 sequence (P29275 whole entry): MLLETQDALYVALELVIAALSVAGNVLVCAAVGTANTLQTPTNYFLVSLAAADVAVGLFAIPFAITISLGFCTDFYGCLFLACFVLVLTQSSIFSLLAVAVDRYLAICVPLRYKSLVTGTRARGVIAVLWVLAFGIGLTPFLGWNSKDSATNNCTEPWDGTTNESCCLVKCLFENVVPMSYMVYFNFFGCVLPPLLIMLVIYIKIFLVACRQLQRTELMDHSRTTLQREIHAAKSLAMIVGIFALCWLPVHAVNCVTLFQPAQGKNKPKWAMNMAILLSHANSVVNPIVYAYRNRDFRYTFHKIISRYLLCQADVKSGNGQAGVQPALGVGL
The experiment in a line: Antagonist activity at human adenosine A2b receptor transfected in CHO cells assessed as inhibition of NECA-induced cAMP accumulation by scintillation counting. The class given is functional, cell-based. On the technique in general: Changes in cAMP serve as a functional read-out for many G protein-coupled receptors.

The target in test [2] is T3, Adenosine receptor A3 (Homo sapiens) (UniProt P0DMS8).
T3 sequence (whole entry): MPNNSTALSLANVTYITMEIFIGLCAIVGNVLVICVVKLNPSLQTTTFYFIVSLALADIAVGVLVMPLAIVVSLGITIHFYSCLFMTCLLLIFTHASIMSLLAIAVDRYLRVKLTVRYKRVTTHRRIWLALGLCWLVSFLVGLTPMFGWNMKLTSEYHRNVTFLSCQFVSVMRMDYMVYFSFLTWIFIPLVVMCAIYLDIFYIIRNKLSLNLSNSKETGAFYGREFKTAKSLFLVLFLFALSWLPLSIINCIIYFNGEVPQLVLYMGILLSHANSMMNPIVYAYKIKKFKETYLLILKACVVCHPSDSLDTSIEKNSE
The experiment in a line: Displacement of [125I]AB-MECA from human adenosine A3 receptor expressed in CHO cells at 1 uM by scintillation counting. The format is cell-based. Summed up: (§2)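 hA3 CHO membranes (50 µg protein) incubated with 0.5 nM [¹²⁵I]AB-MECA in 50 mM Tris-HCl, 10 mM MgCl₂, 1 mM EDTA, pH 7.4, for 120 min at 4 °C. Six to eight ligand concentrations, or single 1 µM for % inhibition. Nonspecific binding defined with 1 µM AB-MECA. Filtration on GF/B, counting. Ki by Cheng–Prusoff, mean ± SEM of four duplicate assays.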

For the next test, the target named is T4, Adenosine receptor A1 (Homo sapiens, UniProt P30542).
T4 sequence (P30542 whole entry): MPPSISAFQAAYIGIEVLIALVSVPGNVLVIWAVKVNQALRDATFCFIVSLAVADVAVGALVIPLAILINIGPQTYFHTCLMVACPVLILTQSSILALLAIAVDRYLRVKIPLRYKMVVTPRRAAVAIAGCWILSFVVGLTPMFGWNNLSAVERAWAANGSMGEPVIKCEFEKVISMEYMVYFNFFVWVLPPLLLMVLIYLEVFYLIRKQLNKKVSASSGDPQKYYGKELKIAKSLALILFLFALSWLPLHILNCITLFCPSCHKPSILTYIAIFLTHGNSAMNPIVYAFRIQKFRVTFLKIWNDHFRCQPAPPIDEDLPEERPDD
Kind of test: Displacement of [3H]DPCPX from human adenosine A1 receptor expressed in CHO cells by scintillation counting. The class given is cell-based. In short, it runs like this:
(§3)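 hA1 CHO membranes (50 µg protein) incubated with 1 nM [³H]DPCPX in 50 mM Tris-HCl pH 7.4 for 120 min at 25 °C. Six to eight antagonist concentrations, or 1 µM for % inhibition. Nonspecific binding taken with 1 µM DPCPX. Bound ligand filtered and counted. Ki from IC50 via Cheng–Prusoff, four separate assays in duplicate.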

Test [3] deals with T5, Adenosine receptor A2b (Homo sapiens) (UniProt P29275).
T5 sequence (whole entry): T2 sequence (P29275 whole entry)
The experiment in a line: Antagonist activity at human adenosine A2b receptor transfected in CHO cells assessed as inhibition of NECA-induced cAMP accumulation at 1 uM by scintillation counting. The format is functional, cell-based. Summed up: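 CHO cells stably expressing hA2B (1 × 10⁶/assay), pre-incubated 10 min at 37 °C, pH 7.4, with adenosine deaminase 2 IU/ml and Ro 20-1724 as PDE inhibitor. Stimulated by 200 nM NECA, compounds tested at 1 µM, result given as percent inhibition. Stopped with cold 6% TCA, ether-extracted, cAMP measured by [³H]cAMP competition with beef adrenal binding protein.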

The target of test [4] is T6, Adenosine receptor A1 (Homo sapiens) (UniProt P30542).
T6 sequence (whole entry): T4 sequence (P30542 whole entry)
The experiment in a line: Displacement of [3H]DPCPX from human adenosine A1 receptor expressed in CHO cells at 1 uM by scintillation counting. The class given is cell-based. In short, it runs like this:
as §3

Test [5] deals with T1, Adenosine receptor A2a. Kind of test: Displacement of [3H]ZM241385 from human adenosine A2a receptor expressed in CHO cells at 1 uM by scintillation counting. The format is cell-based. Summed up:
as §1

Test [6] has as its target T7, Adenosine receptor A3 (Homo sapiens, UniProt P0DMS8).
T7 sequence (P0DMS8 whole entry): T3 sequence (whole entry)
Kind of test: Displacement of [125I]AB-MECA from human adenosine A3 receptor expressed in CHO cells by scintillation counting. The format is cell-based. In short, it runs like this: as §2

In test [7] the target is T7, Adenosine receptor A3. Kind of test: Activity at human adenosine A3 receptor transfected in CHO cells assessed as Cl-IB-MECA-inhibited cAMP accumulation by scintillation counting. The class given is functional, cell-based. Summed up: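 hA3-transfected CHO cells (1 × 10⁶/assay), trypsinised, pre-incubated 10 min at 37 °C in buffered salt/glucose medium pH 7.4 with adenosine deaminase 2 IU/ml and Ro 20-1724. cAMP response inhibited by 100 nM Cl-IB-MECA. Stopped with cold 6% TCA, ether-extracted, cAMP read by [³H]cAMP competition binding to beef adrenal binding protein. IC50 as mean ± SEM of four experiments.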

Usually Ki stands for the equilibrium dissociation constant of an inhibitor or competing ligand from its target. Higher therefore signals a looser hold on the target. Broadly, the IC50 is the point on the concentration scale where inhibition reaches its midpoint. Usually inhibition stands for the share of the control response that was lost under treatment.

T1 sequence (P29274 whole entry): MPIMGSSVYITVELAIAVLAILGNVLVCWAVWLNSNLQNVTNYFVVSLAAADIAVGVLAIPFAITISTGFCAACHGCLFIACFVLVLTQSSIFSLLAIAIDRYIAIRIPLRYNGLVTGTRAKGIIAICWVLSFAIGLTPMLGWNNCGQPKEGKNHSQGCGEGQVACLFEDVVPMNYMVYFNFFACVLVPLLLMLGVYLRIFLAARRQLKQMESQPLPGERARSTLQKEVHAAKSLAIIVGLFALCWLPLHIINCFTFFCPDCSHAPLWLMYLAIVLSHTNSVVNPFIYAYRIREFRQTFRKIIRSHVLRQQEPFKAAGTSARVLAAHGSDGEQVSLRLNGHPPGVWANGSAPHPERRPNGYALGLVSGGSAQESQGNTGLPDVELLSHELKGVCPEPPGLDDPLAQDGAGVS

As to `Nc1nc2ccccc2c2cc(-c3ccco3)nn12`, the figures for the Ki at Adenosine receptor A2a [1] and at Adenosine receptor A1 were 80 nM and 35 nM, respectively. In addition, the IC50 on Adenosine receptor A2b amounted to 120 nM. In test [2], this compound had an inhibition of 35%.

As to `O=C(OCc1ccccc1)c1cc2c3ccccc3[nH]c(=O)n2n1`, the inhibition in [3] was 2%; in [2] it was 1%; in [4], 3%; at Adenosine receptor A2a [5] it was 4%.

Take `CC(C)OC(=O)c1cc2c3ccccc3nc(O)n2n1`: on Adenosine receptor A3 [6], the Ki was 450 nM. For the same compound, the inhibition in [3] was found to be 4%; in [4], 1%; on Adenosine receptor A2a [5] it was 1%.

For `CCOC(=O)c1nn2c(=O)[nH]c3ccccc3c2c1C(=O)OCC`, at Adenosine receptor A3 [6], affinity was put at a Ki of 101 nM. Also, the inhibition in test [3] was 5%; in test [4], 12%; on Adenosine receptor A2a [5] it was 1%.

For `Oc1ccccc1-c1n[nH]c(-c2ccccc2)n1`, the inhibition in test [3] is 8%; in test [2] it was 39%; in [4] it was 47%; at Adenosine receptor A2a [5], 2%.

Take `CCOC(=O)c1cc2c3ccccc3[nH]c(=O)n2n1`: the Ki on Adenosine receptor A3 [6] stood at 315 nM.

Regarding `Oc1ccccc1-c1cc(-c2ccccc2)[nH]n1`, the inhibition in test [3] came to 4%; in test [2], 7%; in test [4], 13%; on Adenosine receptor A2a [5], 1%.

As for `Nc1ccccc1-c1cc(-c2ccccc2)n[nH]1`, on Adenosine receptor A3 [6], the Ki is 680 nM. The values for the inhibition (in test [3]; in test [4]; on Adenosine receptor A2a [5]) were 2%, 9% and 1%, respectively.

Consider `Nc1ccccc1-c1cc(-c2ccco2)n[nH]1`, for which the inhibition stood at 1% in test [3], 1% in [2], 4% in test [4] and 6% at Adenosine receptor A2a [5].

Consider `CCOC(=O)c1cc2c3ccccc3nc(O)n2n1`, for which the inhibition is 3% in [3], 3% in [4] and 5% on Adenosine receptor A2a [5].

At Adenosine receptor A3 [6], `Oc1nc2ccccc2c2cc(-c3ccccc3F)nn12` gave a Ki of 140 nM. The inhibition in [3] was 1%; in test [4], 1%; on Adenosine receptor A2a [5], 11%.

As for `COC(=O)c1cc2c3ccccc3nc(O)n2n1`, the inhibition in [3] amounted to 6%; in [4] it was 1%; at Adenosine receptor A2a [5], 3%.

On to `CCOC(=O)c1ccccc1-c1cc(-c2cccs2)n[nH]1`, for which the inhibition in test [3] was 2%; in test [2] it was 23%; in [4], 3%; on Adenosine receptor A2a [5], 1%.

On to `Oc1nc2ccccc2c2cc(-c3ccccn3)nn12`, for which, on Adenosine receptor A3 [6], the affinity corresponds to a Ki of 252 nM. The inhibition was determined as 2% in [3], 4% in test [4] and 1% at Adenosine receptor A2a [5].

`COC(=O)c1cc2c3ccccc3[nH]c(=O)n2n1` had a Ki at Adenosine receptor A3 [6] of 440 nM.

Take `COc1ccc(-c2cc3c4ccccc4[nH]c(=O)n3n2)cc1`: at Adenosine receptor A3 [6], the Ki is 100 nM. Further, the inhibition in test [3] came out at 2%; in [4], 4%; on Adenosine receptor A2a [5], 1%. Besides, the IC50 at Adenosine receptor A3 [7] was determined as 324 nM.

Take `Nc1nc2ccccc2c2cc(-c3cccs3)nn12`: the inhibition in [3] was 3%; in test [2] it was 18%; in test [4], 44%; on Adenosine receptor A2a [5] it was 20%.

In the case of `Oc1nc2ccccc2c2cc(-c3ccccc3)nn12`, the inhibition in test [3] stood at 4%; in [2], 28%; in test [4], 12%; at Adenosine receptor A2a [5], 1%.

At Adenosine receptor A3 [6], `Oc1nc2ccccc2c2cc(-c3cccs3)nn12` displayed a Ki of 40 nM. The inhibition in test [3] amounted to 6%; in test [4] it was 7%; at Adenosine receptor A2a [5], 20%. Besides, the IC50 at Adenosine receptor A3 [7] came to 263 nM.

Turning to `O=C(Nc1nc2ccccc2c2cc(-c3ccccc3)nn12)c1ccccc1`, the Ki on Adenosine receptor A3 [6] stood at 520 nM. For the same compound, the inhibition was determined as 4% in test [3], 1% in test [4] and 1% on Adenosine receptor A2a [5].

At Adenosine receptor A3 [6], `Cc1ccc(-c2cc3c4ccccc4nc(O)n3n2)cc1` yielded a Ki of 25 nM. In addition, the inhibition in [3] is 2%; in [4], 1%; at Adenosine receptor A2a [5] it was 12%. Besides, the IC50 at Adenosine receptor A3 [7] is 88 nM.

On to `Nc1nc2ccccc2c2cc(-c3ccccc3)nn12`, for which the inhibition is 3% in test [3], 15% in test [2], 1% in [4] and 5% at Adenosine receptor A2a [5].

On Adenosine receptor A3 [6], `Nc1ccccc1-c1cc(-c2cccs2)[nH]n1` yielded a Ki of 600 nM.

Consider `O=C(NCc1ccccc1)c1cc2c3ccccc3[nH]c(=O)n2n1`, for which the inhibition is 1% in test [3], 25% in test [2], 2% in test [4] and 5% on Adenosine receptor A2a [5].

For the compound `COc1ccc(-c2cc(-c3ccccc3N)n[nH]2)cc1`, the Ki on Adenosine receptor A3 [6] turned out to be 480 nM.

With `Nc1ccccc1-c1cc(-c2cccs2)n[nH]1`, the inhibition was 3% in test [3], 2% in test [4] and 1% on Adenosine receptor A2a [5].

Consider `COc1ccc(-c2cc3c4ccccc4nc(N)n3n2)cc1`, for which the inhibition in test [3] came to 3%; in test [2], 45%; in test [4], 7%; on Adenosine receptor A2a [5] it was 15%.

As for `COc1ccc(-c2cc(-c3ccccc3N)[nH]n2)cc1`, the figures for the inhibition (in [3]; in test [4]; on Adenosine receptor A2a [5]) were 5%, 2% and 9%, respectively.

On to `Oc1nc2ccccc2c2cc(-c3ccco3)nn12`, for which, at Adenosine receptor A3 [6], the Ki was 80 nM. The values for the inhibition (in test [3]; in test [4]; on Adenosine receptor A2a [5]) were 3%, 5% and 1%, respectively. Also, the IC50 on Adenosine receptor A3 [7] is 138 nM.

In turn, `Oc1nc2ccccc2c2cc(-c3ccc(Cl)cc3)nn12` gave a Ki on Adenosine receptor A3 [6] of 23 nM. The values for the inhibition (in test [3]; in test [4]; on Adenosine receptor A2a [5]) were 3%, 6% and 1%, respectively. Further, the IC50 on Adenosine receptor A3 [7] was found to be 82 nM.

For the origin of these results see ChEMBL document CHEMBL2311495, “Pyrazolo[1,5-c]quinazoline derivatives and their simplified analogues as adenosine receptor antagonists: synthesis, structure-affinity relationships and molecular modeling studies” (Bioorg Med Chem, 2013).
